Source: ChEMBL document CHEMBL4513216, “Probing the Open Global Health Chemical Diversity Library for Multistage-Active Starting Points for Next-Generation Antimalarials” (ACS Infect Dis, 2020)

Test: Toxicity liver stage against HepG2, at 10uM
Type: cell-based
Set-up: test concentration 10 uM, cell line HepG2-A16-CD81EGFP
Conditions: human, HepG2-A16-CD81EGFP cells; read-out: INHIBITION
How it was run: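 Uninfected HepG2-A16-CD81EGFP cells, 3 × 10^3 per well, 1536-well, plated on prespotted compound at 10 μM final, parasite-free screening media added to match infected plates; puromycin 10 μM positive, DMSO 0.5% negative; run in parallel with 48 h PbLuc assay at 37 °C, 5% CO2; viability by CellTiter-Glo luminescence, normalized to controls.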

| SMILES | cytotoxicity at 10 µM |
| --- | --- |
| Cc1ccc2[nH]c([C@H]3CCN(CC4CCCCC4)C3)nc2c1 | -3.45% |
| CO[C@@H]1CN(c2ccccc2)S(=O)(=O)[C@@]12CCN(C(=O)N(C)C)C2 | 10.1% |
| CC(=O)N1CC[C@@]2(O)CCCC[C@H]2[C@@H]1c1ccc2c(c1)OCO2 | 15.4% |
| COc1ccc2nnc(CCCC(=O)NCCc3ccccn3)n2n1 | -9.49% |
| O=C(CCc1ccccc1)NCC1CCN(Cc2cccs2)CC1 | -2.68% |
| COc1ccc(S(=O)(=O)NCC(O)c2sccc2C)cc1Cl (stereo not drawn) | 1.17% |
| COCCN1C(=O)CC[C@@H]2[C@H]1CCN2C(=O)C1CCOCC1 | 9.67% |
| Cc1nc(-c2cc(C(=O)N3CCN(C)CC3)c3ccccn23)cn1C | 8.73% |
| Cc1ccc(N2CCO[C@@H]3CN(Cc4cccc(C)n4)CC[C@@H]3C2)nn1 | 7.67% |
| CC1c2ncc(Cn3cncn3)n2CCN1C(=O)c1ccsc1 (stereo not drawn) | -0.551% |
| O=C(c1ccccc1)N1CCC2(CC1)CC(Oc1ccccc1)CO2 (stereo not drawn) | 16.6% |
| Cc1ncsc1CN1C[C@H](C(=O)NC2CCCC2)[C@@H]2CCO[C@@H]2C1 | 8.04% |
| CCc1ccc(NC(=O)C2OC(c3cccs3)=NN2C(C)=O)cc1 (stereo not drawn) | 4.64% |
| O=C1N[C@H]2OCCC[C@H]2[C@H](c2ccccc2)N1 | -0.675% |
| O=C(c1cnc(C2CC2)nc1)N1CCCC(c2nccs2)C1 (stereo not drawn) | 4.53% |
| Cc1nc(C)c(C(=O)N2Cc3ccccc3OCC2Cn2ccnc2)s1 (stereo not drawn) | 9.21% |
| CC(C)(C)CN1CCCC(c2nccnc2Nc2cnccn2)C1 (stereo not drawn) | 5.37% |
| CCN(CC)S(=O)(=O)N1C[C@@H](c2ccccc2)[C@H]2[C@H]1CCCCCN2C | -10.4% |
| CNc1cncc(C2CCCN2c2cc(C)ncn2)n1 (stereo not drawn) | -23.3% |
| Cc1nnsc1C(=O)N1CCCC(n2nnc3cc(F)ccc32)C1 (stereo not drawn) | 3.49% |
| CN1CCCCC1c1ncc2c(n1)CCN(Cc1ccccc1Cl)C2 (stereo not drawn) | -1.67% |
| CNC(=O)Cc1ccc(NC(=O)NCc2nc(C)sc2C)cc1 | -4.36% |

| SMILES | cytotoxicity at 10 µM |
| --- | --- |
| Cc1cc(N(C)C)nc(N2CCn3c(nnc3C(C)C)C2)n1 | 19% |
| O=C(Nc1cccc(N2CCOCC2)c1)N[C@H](CO)c1ccccc1 | -8.1% |
| O=C(Cn1nnn(-c2cccs2)c1=O)N(CC1CCOC1)C1CC1 (stereo not drawn) | -39.9% |
| COc1ccccc1C(=O)NCCC(=O)Nc1c(C)nn(C)c1C | -9.49% |
| COc1cc(C2(C(=O)N3CCN(CC(C)(C)O)CC3)CC2)ccc1C | -0.0264% |
| O=C(OCC1CCN(c2ccccc2)C1)c1cscn1 (stereo not drawn) | 1.27% |
| CC(CS(C)(=O)=O)N(C(=O)c1ccc(Cl)s1)C1CC1 (stereo not drawn) | 1.51% |
| CN(C)c1ccccc1CN1CCCC(N2CCCC2=O)C1 (stereo not drawn) | -9.13% |
| N#Cc1ccc(CNC(=O)NC2CCN(CC(F)(F)F)C2)cc1 (stereo not drawn) | 7.06% |
| CCc1nccn1C1CCCN(C(=O)c2ccn(-c3ccccc3)n2)C1 (stereo not drawn) | 5.84% |
| O=C(N1CCC(Oc2ccncc2)C1)C1(c2ccc(F)cc2)CC1 (stereo not drawn) | -8.55% |
| Cc1nc(C2CCCN2Cc2cc(Cl)c3c(c2)OCCCO3)no1 (stereo not drawn) | 10.3% |
| CS(=O)(=O)c1ccccc1NCc1ccc(Cn2ccnc2)cc1 | 1.67% |
| CC(C)CS(=O)(=O)CC(=O)NC(C)(C)c1cccc(F)c1 | -1.12% |
| CN(c1ncnc2ccccc12)C1CCCN(c2cccnn2)C1 (stereo not drawn) | 19.5% |
| CCCc1noc(CCC(=O)Nc2cc(C(F)(F)F)c[nH]c2=O)n1 | -7.21% |
| Cc1cnn(C2CN(CC(=O)N(C)Cc3cccs3)C2)c1 | -16.1% |
| CN(Cc1ccc([S+](C)[O-])cc1)c1ccc(C(F)(F)F)cn1 (stereo not drawn) | -1.32% |
| CC1(c2ccc(Br)cc2)CC(=O)N(CC(N)=O)C1=O (stereo not drawn) | 2.05% |
| Cc1ccc(OCCC(=O)N(C)CC(=O)Nc2cc(C)on2)c(C)c1 | -16.9% |
| CCc1c(C)nc2ccccc2c1N1CCC(C(=O)NC)CC1 | 3.85% |
| CC(=O)NC1CCCN(C(=O)Nc2nnc(C(C)C)s2)C1 (stereo not drawn) | 12.6% |

| SMILES | cytotoxicity at 10 µM |
| --- | --- |
| Cc1cc(C(=O)NS(C)(=O)=O)ccc1I | 6.85% |
| O=C(NC[C@@H]1C[C@@H]2CN(C(=O)CO)C[C@H]2O1)c1ccsc1 | -96.5% |
| Cn1cc(CN2C[C@H]3CCC[C@@]3(COc3cccnc3)C2)cn1 | -107% |
| CCN(CC)c1ncnc2c1CCN(c1ccc(C)nn1)CC2 | -108% |
| Cn1cccc1C(=O)N1CCn2cc(CN3CCCC3)nc2C1 | -72.3% |
| N#Cc1ccc(C(=O)N2CCn3cc(CN4CCCCC4)nc3C2)cc1 | -84.7% |
| CCN(C)c1ncnc2c1CCN(C(=O)c1cccn1C)CC2 | -67.8% |
| CN(C)CCCN(C)C1CCN(c2cccc(-c3cscn3)c2)CC1 | -5% |
| O=C(O)CNc1cc(-c2nccnc2N2CCCC2)c2cc[nH]c2n1 | 4.9% |
| Cc1nc(C(C)Nc2nc3c(s2)c(C)nn3C)n[nH]1 (stereo not drawn) | 10.2% |
| NCCO[C@H]1C[C@@H](O)C12CCN(Cc1c(F)cccc1F)CC2 | -20% |
| CCCc1cnc(C)nc1N1CCC(Cc2cccc(C(N)=O)c2)C1 (stereo not drawn) | 3.52% |
| Cc1c[nH]c(CN2CCCCC2CCn2cccn2)c(C)c1=O (stereo not drawn) | 3.69% |
| CCC[C@H]1CN(S(=O)(=O)c2ccc(CC)s2)C[C@@H]1N | 4.69% |
| CC(NC(=O)C1CCCC1)c1nncn1C(C)C (stereo not drawn) | 6.89% |
| COc1cc(C(=O)N2CCC3(CC2)Nc2ccccc2NC3=O)ccn1 | 0.701% |
| CNC(=O)CC1COCCN1C(=O)C1(c2ccc(Cl)cc2)CCC1 (stereo not drawn) | 5.33% |
| CCn1c(C2CCNCC2)nn(Cc2ccc(C(=O)NC)o2)c1=O | 6.8% |
| CC(=O)c1cccc(CN2CC(Oc3ccccc3C)C2)c1 | -4.16% |
| CN(Cc1c[nH]nc1-c1ccc(F)cc1F)Cc1nccn1C | 2.5% |
| COCCN(C)Cc1nc(-c2cccc(F)c2F)oc1C | 2.56% |
| COc1ccccc1N1CCN(C(=O)CCn2nnnc2C)CC1(C)C | 6.48% |

| SMILES | cytotoxicity at 10 µM |
| --- | --- |
| CN(Cc1ccncc1)Cc1cnn(-c2ccc(F)cc2)c1 | 10% |
| Cc1ccc(C(=O)N[C@H]2CN(CCO)C[C@@H]2C2CC2)cc1Cl | 6.93% |
| O[C@H]1[C@H](NCCSc2ccccn2)c2ccccc2C12CCNCC2 | -13.4% |
| Nc1nc(CNc2ncnc3c2CCN(Cc2ccoc2)CC3)cs1 | 1.63% |
| O=C(CCCn1nnc(-c2ccc(F)cc2)n1)N1CCOCC(CO)C1 (stereo not drawn) | 16.2% |
| Fc1ccc(C2CCCCN2Cc2cc(-c3ccccn3)no2)cc1 (stereo not drawn) | -3.88% |
| O=C(c1cc(-c2cn[nH]c2)nc2ccc(F)cc12)N1CCSCC1 | -0.0178% |
| Cc1cc(C(=O)N2CCN(Cc3ccco3)C(CCO)C2)cc(=O)[nH]1 (stereo not drawn) | -1.5% |
| Cc1ccc(CS(=O)(=O)NCc2ccco2)cc1 | -2.11% |
| O=S(=O)(Cc1ccc(F)cc1)NCc1ccco1 | 14.1% |
| Cc1nnsc1CN(C)C(=O)CN1CC2(CCNCC2)OC1=O | 11.4% |
| CN(Cc1ccccc1)CC1(O)CCCN(CC(C)(C)C)C1=O (stereo not drawn) | -12.4% |
| CC(C)CC(=O)Nc1cccc(CNCc2cccs2)c1 | 0.25% |
| CC1CCN(CCCNC(=O)NC(C)c2nncn2C)CC1 (stereo not drawn) | -11.6% |
| CCn1ccnc1CN1CCN(CC(=O)NC(C2CC2)C2CC2)CC1 | -19.4% |
| COc1ccc(C(=O)N2CCCC(n3nc(C)nc3C)C2)c(OC)c1 (stereo not drawn) | -18.2% |
| CC(C)c1n[nH]c(C2CN(C(=O)c3cc4c(s3)CCC4)CCO2)n1 (stereo not drawn) | -11% |
| COc1ccc(C)cc1C(=O)NC(CC(=O)O)c1cccs1 (stereo not drawn) | -16.3% |
| O=C(NCC(F)(F)F)C1CSCN1S(=O)(=O)c1ccccc1F (stereo not drawn) | -16.3% |
| Cc1ccc(C(C)N(C)Cc2nc3c(cnn3C)c(=O)[nH]2)cc1 (stereo not drawn) | -3.91% |
| CN(Cc1ccccc1)C(=O)c1nc(S(C)(=O)=O)n2ccccc12 | -7.36% |
| CC(C)CC(CNC(=O)NCc1cc[nH]n1)N1CCOCC1 (stereo not drawn) | -12.6% |

| SMILES | cytotoxicity at 10 µM |
| --- | --- |
| CS(=O)(=O)c1ccccc1C(=O)NCCCN1CCc2ccccc2C1 | 1.01% |
| Cc1ccc(-c2nc(CN3CCN(S(=O)(=O)N(C)C)CC3)cs2)o1 | 6.81% |
| Cc1cc(C)n(CC2CCCN2C(=O)c2ccc3c(c2)OCO3)n1 (stereo not drawn) | -9.31% |
| CCc1nccn1-c1cncc(C2CCCN2)n1 (stereo not drawn) | -6.17% |
| CC(NCc1cnc(N2CCOCC2)nc1)c1ccc(Cl)s1 (stereo not drawn) | -4.9% |
| CN1CCN(C(=O)[C@H]2CC[C@@H]3[C@@H](CCN3Cc3ccsc3)O2)CC1 | 1.07% |
| CCCN1CCC(c2nc3ccc(NCc4cccnc4)cn3n2)CC1 | -121% |
| Cn1cc(CN2C[C@@H]3COC[C@]3(CNC(=O)c3ccco3)C2)cn1 | -73.1% |
| Fc1cnc(N2CC3(CCN(Cc4ccsc4)C3)C2)nc1 | -84.4% |
| CN(Cc1ccncc1)C1COC2(CCN(Cc3ccccn3)CC2)C1 (stereo not drawn) | -103% |
| NCC(=O)N1CCCC(c2cncc(Nc3ncccn3)n2)C1 (stereo not drawn) | 0.848% |
| COCC(=O)N1CCOC2(CCCN(c3cnccn3)C2)C1 (stereo not drawn) | 7.83% |
| Cc1ccc(C(=O)N2CCC3(CC2)CCN(Cc2ccccn2)C3=O)o1 | 2.49% |
| O=S(=O)(N1CCCC1)N1CC[C@H](c2ccccc2)[C@H]2NCCCC[C@H]21 | -25.1% |
| COc1ccc(OCCc2sc(C3(O)CCCNCC3)nc2C)cc1 (stereo not drawn) | -14.9% |
| CS(=O)(=O)NCc1cc(=O)n2c(n1)CN(Cc1ccco1)CCC2 | 7.25% |
| Cc1cccc(N2CC3(CCN(Cc4nccn4C)C3)CC2=O)c1 (stereo not drawn) | -78.6% |
| COCCN1CCC2(COCc3cnc(N4CCOCC4)nc32)C1 (stereo not drawn) | 11.6% |
| O=C(NCCc1cccs1)[C@]12COC[C@H]1CN(c1ncccn1)C2 | -109% |
| Cc1nc(COCc2cnc3n2CCN(C)C3C)cs1 (stereo not drawn) | 6.01% |
